Assay results from ChEMBL document CHEMBL2331355, “Synthesis, structure activity relationship and mode of action of 3-substitutedphenyl-1-(2,2,8,8-tetramethyl-3,4,9,10-tetrahydro-2H,8H-pyrano[2,3-f]chromen-6-yl)-propenones as novel anticancer agents in human leukaemia HL-60 cells” (Eur J Med Chem, 2013).
Calls of active or inactive are those of the source. The calls are words filed in the database; no cut-off is given here.

Key:
HL-60 [1] = test: Cell cycle arrest in human HL60 cells assessed as G2/M phase cells at 20 uM after 24 hrs by PI staining-based flow cytometric analysis (reference value: 3%); type: functional
HL-60 [2] = test: Cell cycle arrest in human HL60 cells assessed as G2/M phase cells at 5 uM after 24 hrs by PI staining-based flow cytometric analysis (reference value: 3%); type: functional
MIA PaCa-2 [3] = test: Growth inhibition of human MIAPaCa2 cells at 30 uM after 48 hrs by MTT assay; type: functional, cell-based
Method in brief: (§1)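 Single-concentration MTT screen at 50 µM over 48 h in 96-well plates. Compounds giving >50% inhibition were rescreened at 30 µM. OD read at 570 nm, reference 620 nm. Result expressed as % growth inhibition versus untreated control. Mitomycin C, adriamycin or 5-fluorouracil used as positive controls. Mean ± SD of three independent experiments.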

HL-60 [4] = test: Cytotoxicity against human HL60 cells after 48 hrs by MTT assay; type: functional, cell-based; details: HL-60, 48 h
Method in brief: (§2)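 MTT assay in 96-well plates, 48 h exposure across 1–100 µM. OD read at 570 nm against a 620 nm reference. Untreated control OD taken as 100% viability. IC50 derived from the concentration–response curves. Mean ± SD, n = 8 wells, from three independent experiments.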

PC-3 = test: Growth inhibition of human PC3 cells at 30 uM after 48 hrs by MTT assay; type: functional, cell-based; method in brief: as §1
MIA PaCa-2 [5] = test: Growth inhibition of human MIAPaCa2 cells at 50 uM after 48 hrs by MTT assay; type: functional; details: MIA PaCa-2, 48 h, read-out: GI; method in brief: as §1
HL-60 [6] = test: Cell cycle arrest in human HL60 cells assessed as S phase cells at 5 uM after 24 hrs by PI staining-based flow cytometric analysis (reference value: 49%); type: functional
HL-60 [7] = test: Induction of mitochondrial membrane potential loss in human HL60 cells at 15 uM after 24 hrs by rhodamine-123 staining method (reference value: 7%); type: functional
Method in brief: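 HL-60 cells (1 × 10⁶/2 ml/well) treated 24 h at 15 or 20 µM, then incubated with rhodamine-123 (200 nM) for 40 min. Loss of dye uptake measured by flow cytometry. Camptothecin (4 µM, 6 h) as positive control. Representative of three experiments.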

HL-60 [8] = test: Induction of apoptosis in human HL60 cells at 15 uM after 24 hrs by PI-staining based flow cytometric analysis (reference value: 0.7 %); type: functional
Caco-2 = test: Cytotoxicity against human Caco2 cells after 48 hrs by MTT assay; type: functional, cell-based; details: Caco-2, 48 h; method in brief: as §2
ASPC1 = test: Growth inhibition of human AsPC1 cells at 30 uM after 48 hrs by MTT assay; type: functional, cell-based; method in brief: as §1
HL-60 [9] = test: Induction of apoptosis in human HL60 cells at 20 uM after 24 hrs by PI-staining based flow cytometric analysis (reference value: 0.7 %); type: functional

Row | SMILES | Activity (HL-60 [1]) [%] | Activity (HL-60 [2]) [%] | growth inhibition (GI) (MIA PaCa-2 [3]) | IC50 (HL-60 [4]) [µM] | growth inhibition (GI) (PC-3) | inhibition of growth at 50 µM (MIA PaCa-2 [5]) [%] | Activity (HL-60 [6]) [%] | Activity (HL-60 [7]) [%] | Activity (HL-60 [8]) [%] | IC50 (Caco-2) [µM] | growth inhibition (GI) (ASPC1) | Activity (HL-60 [9]) [%]
1 | CC1(C)CCc2cc(C(=O)/C=C/c3cccc([N+](=O)[O-])c3)c3c(c2O1)CCC(C)(C)O3 | 3 | 6 | Active | 11 | Active | 80 | 48 | 44 | 30 | 16 | Active | 58
2 | CC1(C)CCc2cc(C(=O)/C=C/c3ccc([N+](=O)[O-])cc3)c3c(c2O1)CCC(C)(C)O3 | 4 | 9 | Active | 15 | Active | 74 | 47 | 52 | 14 | 28 | Active | 32
